The source made the active and inactive calls. The calls are words filed in the database; no cut-off is given here.
Legend:
A2780 [1] = assay: Antiproliferative activity against human A2780 cells incubated for 72 hrs in presence of 12.5 uM GLUT1 inhibitor phloretin by MTT assay; assay type: functional, cell-based
Summary of the method: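 A2780 cells given test compound together with the GLUT1 inhibitor phloretin (12.5 μM) for 72 h. Read-out by MTT, giving IC50. Triplicate runs, reported as mean ± standard deviation.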

MDA-MB-231 [2] = assay: Antiproliferative activity against human MDA-MB-231 cells ectopically overexpressing GLUT1 incubated for 72 hrs by MTT assay relative to normal cells; assay type: functional, cell-based
Summary of the method: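 MDA-MB-231 derivative line transduced to overexpress GLUT1 is compared with an isogenic control line transduced with the same vector expressing Turbo-635 fluorescent protein. GLUT1 levels were checked by Western blot. IC50 from MTT after 72 h. Triplicate, mean ± standard deviation.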

A2780 [3] = assay: Antiproliferative activity against human A2780 cells incubated for 72 hrs by MTT assay; assay type: functional, cell-based; settings: A2780, 72 h
Summary of the method: (§1)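 MTT assay after 72 h continuous exposure in MDA-MB-231 breast and A2780 ovarian cancer cells and MRC-5 normal lung fibroblasts. IC50 taken from the resulting dose–response.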

A2780 [4] = assay: Induction of apoptosis in human A2780 cells assessed as early apoptosis level at 20 uM incubated for 48 hrs by PI and FITC-Annexin V staining based flow cytometry; assay type: functional
Summary of the method: (§2)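 A2780 cells exposed to compound (20 μM) for 48 h. Cells then stained with FITC-Annexin V and propidium iodide and analysed by flow cytometry for early and late apoptotic fractions. Triplicate, mean ± standard deviation.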

MDA-MB-231 [5] = assay: Antiproliferative activity against human MDA-MB-231 cells incubated for 72 hrs by MTT assay; assay type: functional, cell-based; settings: MDA-MB-231, 72 h; summary of the method: as §1
[6] = Induction of intracellular iron sequestration in human A2780 cells at 20 uM by calcein based fluorescence assay
[7] = Antiproliferative activity against human MRC5 cells incubated for 72 hrs by MTT assay; assay type: toxicity, cell-based; summary of the method: as §1
[8] = (§3) Inhibition of cellular uptake of fluorescent glucose 2-NBDG in human A2780 cells at 50 uM incubated for 20 mins by flow cytometry; assay type: functional; design: scale not given: the % may be the effect or the level left
Summary of the method: (§4)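 A2780 cells held 12 h in glucose-free medium. They were then coincubated for 20 min with compound (50 μM) and 2-NBDG (100 μM) in growth medium with 1 g/L D-glucose. 2-NBDG uptake was read as flow-cytometric fluorescence, with phloretin (50 μM) as positive control. Triplicate, mean ± standard deviation.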

A2780 [9] = assay: Induction of apoptosis in human A2780 cells assessed as late apoptosis level at 20 uM incubated for 48 hrs by PI and FITC-Annexin V staining based flow cytometry; assay type: functional; summary of the method: as §2
[10] = Ratio of IC50 for antiproliferative activity against human A2780 cells incubated for 72 hrs in presence of 12.5 uM GLUT1 inhibitor phloretin by MTT assay to IC50 antiproliferative activity against human A2780 cells incubated for 72 hrs in absence of 12.5 uM GLUT1 inhibitor phloretin by MTT assay; assay type: functional
Summary of the method: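 A2780 ovarian cancer cells were treated for 72 h with compound, either alone or coincubated with the GLUT1 inhibitor phloretin at 12.5 μM. Viability was read by MTT assay. IC50 values were determined in triplicate under each condition and reported as averages ± standard deviation. The value is the IC50 with phloretin relative to the IC50 without it.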

A2780 [11] = assay: as §3; assay type: functional; summary of the method: as §4

COC(=O)CCSSc1ccccc1/C=N/NC(=O)c1ccccc1
inhibition (A2780 [1]): Active | Activity (MDA-MB-231 [2]): Active | IC50 (A2780 [3]): 2.1 µM | Activity (A2780 [4]): 5% | IC50 (MDA-MB-231 [5]): 12 µM | Activity [6]: 20% | IC50 at 72 h [7]: 12 µM

CC(=O)N(O)CCCCCNC(=O)CCC(=O)N(O)CCCCCNC(=O)CCC(=O)N(O)CCCCCN [DEFEROXAMINE]
IC50 (A2780 [3]): 3.5 µM | IC50 (MDA-MB-231 [5]): 6.1 µM | IC50 at 72 h [7]: 9 µM

O=C(CCSSc1ccccc1/C=N/NC(=O)c1ccccc1)OC[C@H]1OC(O)[C@H](O)[C@@H](O)[C@@H]1O (stereo partly drawn)
Activity (MDA-MB-231 [2]): Active | IC50 (A2780 [3]): 5.2 µM | Activity (A2780 [4]): 5% | IC50 (MDA-MB-231 [5]): 17 µM | Activity [6]: 20% | Activity [8]: >20% | IC50 at 72 h [7]: 26 µM

OC[C@H]1OC(O)C[C@@H](O)[C@@H]1O (stereo partly drawn)
Activity (A2780 [4]): 3.6% | Activity (A2780 [9]): 3.4%

O=C(CCSSc1ccccc1/C=N/NC(=O)c1ccccc1)OC[C@H]1OC(O)C[C@@H](O)[C@@H]1O (stereo partly drawn)
Activity (MDA-MB-231 [2]): Active | IC50 (A2780 [3]): 2.5 µM | Activity (A2780 [4]): 5% | IC50 (MDA-MB-231 [5]): 22 µM | Activity (A2780 [9]): 20% | Activity [6]: 20% | Activity [8]: >20% | Ratio IC50 [10]: >5 | IC50 at 72 h [7]: 29 µM

O=C(CCc1ccc(O)cc1)c1c(O)cc(O)cc1O
inhibition (A2780 [11]): Active

O=C(CCSSc1ccccc1/C=N/NC(=O)c1ccccc1)N[C@H]1C(O)O[C@H](CO)[C@@H](O)[C@@H]1O (stereo partly drawn)
Activity (MDA-MB-231 [2]): Active | IC50 (A2780 [3]): 5.3 µM | Activity (A2780 [4]): 5% | IC50 (MDA-MB-231 [5]): 17 µM | Activity [6]: 20% | Activity [8]: >20% | IC50 at 72 h [7]: 33 µM

O=C(N/N=C/c1ccccc1O)c1ccncc1 [SALINAZID]
Activity (A2780 [4]): 7.8% | Activity (A2780 [9]): 38%
